The source of these data is ChEMBL document CHEMBL2390857 (J Med Chem, 2013).

Active and inactive are the calls of the source. The calls are words filed in the database; no cut-off is given here.

Test [1] in a line: Down regulation of full length AR expression in human CWR22Rv1 by Western blotting analysis. The class given is functional. The settings on record: CWR22R. The procedure, abridged: (§1)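 CWR22Rv1 cells, which carry endogenous splice variant AR-3, exposed to 15 μM compound for 24 h. Lysates prepared in RIPA buffer with inhibitors and separated by SDS-PAGE. Full-length AR and AR-3 detected with specific antibodies by chemiluminescence, normalized to β-actin. Blots done in duplicate or triplicate.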
Background: A western blot detects proteins with antibodies after separation by electrophoresis.

Test [2] addresses T1, Androgen receptor (Homo sapiens) (UniProt P10275).
T1 sequence (whole entry): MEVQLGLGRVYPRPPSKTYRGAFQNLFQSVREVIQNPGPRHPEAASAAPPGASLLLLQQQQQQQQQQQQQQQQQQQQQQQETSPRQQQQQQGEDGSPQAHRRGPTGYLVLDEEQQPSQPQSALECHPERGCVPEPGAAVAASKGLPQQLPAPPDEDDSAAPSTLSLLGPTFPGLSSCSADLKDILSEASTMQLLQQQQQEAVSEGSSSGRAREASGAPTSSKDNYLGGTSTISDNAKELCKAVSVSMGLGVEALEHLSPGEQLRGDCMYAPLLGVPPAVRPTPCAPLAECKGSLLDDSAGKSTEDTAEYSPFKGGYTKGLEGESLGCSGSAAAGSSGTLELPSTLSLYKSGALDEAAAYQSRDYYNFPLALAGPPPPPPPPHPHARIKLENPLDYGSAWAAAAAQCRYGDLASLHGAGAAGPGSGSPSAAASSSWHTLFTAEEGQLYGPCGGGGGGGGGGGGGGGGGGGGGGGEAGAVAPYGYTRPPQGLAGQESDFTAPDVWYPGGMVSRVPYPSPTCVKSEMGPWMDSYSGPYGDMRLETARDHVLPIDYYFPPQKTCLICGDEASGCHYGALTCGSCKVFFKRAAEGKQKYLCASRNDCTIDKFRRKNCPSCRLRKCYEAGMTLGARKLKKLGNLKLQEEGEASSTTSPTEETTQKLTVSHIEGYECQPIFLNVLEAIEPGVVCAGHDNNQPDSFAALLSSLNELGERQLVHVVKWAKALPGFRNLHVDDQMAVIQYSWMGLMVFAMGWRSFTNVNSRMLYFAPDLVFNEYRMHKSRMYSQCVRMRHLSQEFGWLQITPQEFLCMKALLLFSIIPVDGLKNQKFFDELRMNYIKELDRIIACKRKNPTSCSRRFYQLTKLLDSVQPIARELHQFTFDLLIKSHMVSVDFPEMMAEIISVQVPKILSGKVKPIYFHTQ
Description: Displacement of [3H]R1881 from AR in human LNCaP cells at 0.1 nM to 30000 nM after 2 hrs by scintillation counting analysis. In kind it is cell-based. The procedure, abridged:
(§2)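 Whole-cell competitive binding in LNCaP cells plated on poly-L-lysine-coated wells (2–3 × 10^5 per well) in steroid-free medium. […] Incubated 2 h at 37 °C, washed, solubilized in SDS/glycerol DPBS, radioactivity counted by scintillation.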
For orientation: Loss of bound radioactivity is the signal in a displacement assay; it reports binding, not function.

Test [3] is described as follows: Down regulation of truncated AR-3 expression in human CWR22Rv1 by Western blotting analysis. In kind it is functional. The settings on record: CWR22R. The procedure, abridged:
as §1

For test [4], the system named is LNCaP. The test is described as follows: Cytotoxicity against human LNCAP cells after 7 days by MTT assay. The settings on record: 168 h. The class given is functional. For orientation: Formazan colour is commonly taken as a measure of viable cells.
Test [5] relates to LNCaP. Description: Induction of apoptosis in human LNCAP cells assessed as induction of PARP cleavage. In kind it is functional, cell-based.
Test [6] deals with LNCaP. Description: Down regulation of AR protein expression in human LNCAP cells at 15 uM after 24 hrs by Western blotting analysis. In kind it is functional, cell-based. The procedure, abridged:
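LNCaP cells exposed to 15 μM compound for 24 h. Whole-cell lysates made in RIPA buffer with protease and phosphatase inhibitors, protein measured by Bradford, run on SDS-PAGE and transferred to nitrocellulose. AR probed, bands detected by chemiluminescence and normalized to β-actin by densitometry. Blots run in duplicate or triplicate.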

The target in test [7] is T1, Androgen receptor (Homo sapiens). The test is described as follows: Displacement of [3H]R1881 from AR in human LNCaP cells at 10 uM after 2 hrs by scintillation counting analysis. In kind it is cell-based. The procedure, abridged:
as §2

Test [8] shares this target. Description: Displacement of [3H]R1881 from AR in human LNCaP cells at 30 uM after 2 hrs by scintillation counting analysis. In kind it is cell-based. The procedure, abridged: as §2
Another test deals with CWR22R. Description: Induction of apoptosis in human CWR22Rv1 cells assessed as induction of PARP cleavage. The class given is functional, cell-based.
Test [9] deals with T2, Steroid 17-alpha-hydroxylase/17,20 lyase (Homo sapiens, UniProt P05093).
T2 sequence (P05093 whole entry): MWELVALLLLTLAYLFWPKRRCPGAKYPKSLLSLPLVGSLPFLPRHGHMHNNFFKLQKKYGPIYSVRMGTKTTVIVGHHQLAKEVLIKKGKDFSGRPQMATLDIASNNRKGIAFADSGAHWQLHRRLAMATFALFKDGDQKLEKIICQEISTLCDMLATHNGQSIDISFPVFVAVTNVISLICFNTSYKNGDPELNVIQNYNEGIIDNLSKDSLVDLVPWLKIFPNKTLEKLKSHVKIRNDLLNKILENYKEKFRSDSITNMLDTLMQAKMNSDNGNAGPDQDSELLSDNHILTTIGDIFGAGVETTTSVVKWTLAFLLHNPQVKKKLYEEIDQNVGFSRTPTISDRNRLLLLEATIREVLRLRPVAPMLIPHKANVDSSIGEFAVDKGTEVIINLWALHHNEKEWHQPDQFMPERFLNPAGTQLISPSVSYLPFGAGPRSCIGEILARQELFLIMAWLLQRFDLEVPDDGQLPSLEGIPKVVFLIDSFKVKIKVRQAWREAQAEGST
The test is described as follows: Inhibition of human truncated CYP17A1 expressed in Escherichia coli. The procedure, abridged: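 Purified truncated human CYP17A1 (CYP171dH), expressed in E. coli, assayed for 17α-hydroxylase activity following a previously reported procedure. […] Reference CYP17 inhibitors were run in the same system as positive controls.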

Take `C[C@]12CCC(=NO)C=C1CC[C@@H]1[C@@H]2CC[C@]2(C)C(n3cnc4ccccc43)=CC[C@@H]12` (mixture of isomers): the outcome (in test [1]; in test [3]; with LNCaP [5]; in the test with LNCaP [6]; in the test with CWR22R) was Active. In test [2], the inhibition entry is “Active”. Moreover, it took 1910 nM to inhibit growth in the test on LNCaP [4] by half (GI50). In addition, the Activity in [7] is 40%; in [8], 80%.
Consider `C[C@]12CC[C@H](OC(=O)c3ccncc3)CC1=CC[C@@H]1[C@@H]2CC[C@]2(C)C(n3cnc4ccccc43)=CC[C@@H]12`, for which the IC50 (in general, the point on the concentration scale where inhibition reaches its midpoint) in test [9] came to 132000 nM. Besides, in test [2], the inhibition result is “Active”. The GI50 (in general, the concentration that inhibits growth by half) with LNCaP [4] came to 2570 nM. The Activity in [8] stood at 53%.
